MrgX1 antagonist – blocks BAM8-22 activation of human MrgX1 receptor | AID 588676 | Q96LB2 | actives 1.3% (n = 310,000) | MRGX1-HEK293 calcium flux, Fluo-4, BAM8-22 antagonism; stronger effect = lower value | B-score at 10 µM;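 active = calcium-response B-score plate-corrected more than 3 library SD below zero, starting fluorescence within 5 deviations, no agonist response on first addition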;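 note: peak minus trough fluorescence over baseline after final BAM8-22 challenge near maximal dose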
Target sequence (Q96LB2 whole entry, looked up): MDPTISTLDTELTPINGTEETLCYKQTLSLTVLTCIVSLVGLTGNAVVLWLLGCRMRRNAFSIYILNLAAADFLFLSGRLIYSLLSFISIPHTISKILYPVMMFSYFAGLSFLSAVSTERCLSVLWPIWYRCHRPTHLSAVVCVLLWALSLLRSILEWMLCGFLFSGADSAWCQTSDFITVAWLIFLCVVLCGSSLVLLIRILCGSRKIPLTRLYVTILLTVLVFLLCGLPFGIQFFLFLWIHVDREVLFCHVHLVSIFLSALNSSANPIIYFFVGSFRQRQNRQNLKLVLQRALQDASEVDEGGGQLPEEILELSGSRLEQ
MrgX1 PAM – allosterically activates human MrgX1 receptor signaling. MrgX1-HEK293, Fluo-4 calcium flux, FDSS; stronger effect = higher value. AID 588675. Q96LB2. actives 0.63% (n = 310,000). B-score at 10 µM;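 active = plate-corrected calcium response at least 3 library SD above typical, normal starting fluorescence, not activating the receptor alone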;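 note: compound read alongside a low EC10 to EC30 dose of BAM8-22 agonist; peak minus trough fluorescence over baseline measured at the second addition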
RGS4 inh – inhibitors of human RGS4. AID 463165. actives 0.45% (n = 310,000). HEK293 M3R/RGS4 inducible, Fluo-4 calcium flux; stronger effect = higher value; triggered by carbachol at its EC20. B-score at 10 µM;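 active = B-score, a plate-corrected calcium signal, over three deviations above library mean, with baseline fluorescence within five deviations of library mean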;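 note: RGS4 expression induced by doxycycline in cells with stable M3 receptor; B-score is computed from the integrated fluorescence ratio over baseline after carbachol; higher B-score means a larger calcium signal and so more RGS4 inhibition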
Target sequence (P49798 whole entry, looked up): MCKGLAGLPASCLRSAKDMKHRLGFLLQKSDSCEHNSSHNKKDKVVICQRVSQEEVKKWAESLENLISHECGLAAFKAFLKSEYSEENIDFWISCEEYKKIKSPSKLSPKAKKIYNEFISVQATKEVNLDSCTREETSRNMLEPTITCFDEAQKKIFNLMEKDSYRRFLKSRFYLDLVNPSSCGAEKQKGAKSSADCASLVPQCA
MrgX1 agonist – human MrgX1 receptor agonism, primary screen; Q96LB2; MrgX1-HEK293 cells, Fluo-4 calcium fluorescence, agonist mode; stronger effect = higher value; B-score at 10 µM; actives 0.44% (n = 310,000); AID 588627;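 active = calcium response B-score plate-corrected fluorescence ratio at least 3 library SD, with starting fluorescence B-score inside 5 SD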
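System – MrgX1-expressing HEK293 cells · Incubation – cells plated overnight, dye loaded 0.5 h 37 °C, 0.5 h room temperature · Technique – kinetic Fluo-4 NW fluorescence of intracellular calcium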
Cl transport mod – modulators of human KCC2 chloride dependent transport; Q9H2X9; KCC2 cells, thallium flux FluoZin-2 fluorescence; B-score of Tl+ flux slope (higher = more flux/activation; lower = inhibition) at 10 µM; actives 2.2% (n = 190,000); AID 1456;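 active = thallium flux slope and its plate-corrected score both differing from the plate sample mean at a set confidence after two filtering rounds, in either direction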;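 note: slope of fluorescence scaled to starting intensity during 10 to 20 s after thallium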
RGS4 act – potentiators or activators of RGS4. HEK293 M3R/inducible RGS4, carbachol calcium flux Fluo4; stronger effect = lower value. B-score at 10 µM. actives 0.92% (n = 310,000). AID 463111;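 active = B-score of the integrated calcium signal more than 4 SD below the library mean, with starting fluorescence not abnormally high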;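 note: negative B-score means reduced calcium response which marks RGS4 activation or potentiation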
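Material: Inducible-RGS4 HEK293 cells carrying M3 receptor; also added: carbachol at ECmax as muscarinic agonist stimulus; incubation: compound preincubation 20 min at room temperature before agonist; signal: Fluo4-AM (2 µM) calcium-flux fluorescence, kinetic read; measure: integrated calcium ratio converted to B score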
MrgX1 PAM conf – reconfirmed allosteric activator of human MrgX1 receptor; AID 602413; actives 13% (n = 1,200); MrgX1-HEK293, Fluo-4 calcium fluorescence, FDSS; activation (ratio percentage), % at 10 µM; shares compounds with MrgX1 PAM;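 active = ratio at least 3 SD above the weak peptide control, stable starting fluorescence, no direct agonism earlier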;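 note: compound followed by low BAM8-22 agonist challenge near EC20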
HEK293 Ca flux – counter-screen for MrgX1 antagonists: effect in parental HEK293 cells | actives 2% (n = 4,000) | fluorescence ratio F(max-min)/F0 at 10 µM | Fluo-4 calcium fluorescence, FDSS | shares compounds with MrgX1 antagonist | AID 624111;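 active = duplicate-averaged calcium fluorescence ratio at least three times the standard deviation of buffer wells, a nonspecific response in parental cells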
HEK293 Ca counter – MrgX1 allosteric activator counter-screen hit in parental HEK293 cells. parental HEK293 calcium flux, Fluo-4 fluorescence ratio; stronger effect = higher value. shares compounds with MrgX1 antagonist. actives 0.4% (n = 4,000). AID 624114. fluorescence ratio F(max-min)/F0 at 10 µM;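 active = calcium fluorescence ratio, averaged over duplicates, at least 3 SD of the buffer-well ratio, meaning a nonspecific response in receptor-free cells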;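 note: untransfected parental HEK293 lacking MrgX1 used as counterscreen for MrgX1 allosteric activators; fluorescence change taken during the second addition on a kinetic imager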
HEK293 Ca cntr2 – activity in parental HEK293 cells lacking MrgX1 receptor; shares compounds with MrgX1 antagonist; Fluo-4 calcium fluorescence (FDSS); stronger effect = higher value; fluorescence ratio F(max-min)/F0 at 10 µM; actives 8.7% (n = 4,000); AID 624115;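 active = calcium fluorescence ratio at least three times the spread of buffer wells, meaning a non-specific response in parental cells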
Hits are given with their value. In the library only some 4.7% were active in any assay of this set; here they are far more common.

COc1ccccc1C(=O)OCC(=O)Nc1ccccc1OC(F)F was read as MrgX1 antagonist inactive, MrgX1 PAM 7.4, RGS4 inh inactive, MrgX1 agonist inactive, Cl transport mod inactive, RGS4 act inactive, MrgX1 PAM conf inactive, HEK293 Ca flux inactive, HEK293 Ca counter inactive and HEK293 Ca cntr2 inactive.
CCCCCNc1nc(-c2ccccc2)nc(-n2ccnc2)n1 was read as MrgX1 antagonist inactive, MrgX1 PAM 7.5, RGS4 inh inactive, MrgX1 agonist inactive, Cl transport mod inactive, RGS4 act inactive, MrgX1 PAM conf inactive, HEK293 Ca flux inactive, HEK293 Ca counter inactive and HEK293 Ca cntr2 inactive.
`CCCCCCNC(=O)CCc1nc2cccnc2n1Cc1ccc(OC)cc1` gave MrgX1 antagonist inactive, MrgX1 PAM inactive, RGS4 inh inactive, MrgX1 agonist inactive and RGS4 act inactive.
Screening COc1ccccc1CNC(=O)c1cc(S(=O)(=O)N2CCOCC2)cn1C returned MrgX1 antagonist inactive, MrgX1 PAM inactive, RGS4 inh inactive, MrgX1 agonist inactive and RGS4 act inactive.
`CCOC(=O)c1c(-c2ccc(F)cc2)csc1NC(=O)C1CCCO1` (centres undefined) gave MrgX1 antagonist inactive, MrgX1 PAM 11, RGS4 inh inactive, MrgX1 agonist inactive, Cl transport mod inactive, RGS4 act inactive, MrgX1 PAM conf inactive, HEK293 Ca flux inactive, HEK293 Ca counter inactive and HEK293 Ca cntr2 inactive.
CCOC(=O)c1c(-c2ccc(OC)cc2)csc1NC(=O)C1CCCO1 (centres undefined) was read as MrgX1 antagonist inactive, MrgX1 PAM 24, RGS4 inh inactive, MrgX1 agonist inactive, Cl transport mod inactive, RGS4 act inactive, MrgX1 PAM conf inactive, HEK293 Ca flux inactive, HEK293 Ca counter inactive and HEK293 Ca cntr2 inactive.
For COC(=O)[C@]1(C)N[C@H](c2ccc(-c3ccc(Cl)c(Cl)c3)c(OC)c2)[C@@H]2C(=O)N(C)C(=O)[C@@H]21 the results were MrgX1 antagonist inactive, MrgX1 PAM inactive, RGS4 inh inactive, MrgX1 agonist inactive and RGS4 act inactive.
`COc1cccc(NC(=O)CSc2nc3c(sc4ccccc43)c(=O)n2CCN(C)C)c1` gave MrgX1 antagonist inactive, MrgX1 PAM 7.5, RGS4 inh inactive, MrgX1 agonist inactive, Cl transport mod inactive, RGS4 act inactive, MrgX1 PAM conf inactive, HEK293 Ca flux inactive, HEK293 Ca counter inactive and HEK293 Ca cntr2 inactive.
Screening COc1ccc2occ(C(=O)c3ccc(N)cc3)c2c1 returned MrgX1 antagonist inactive, MrgX1 PAM inactive, RGS4 inh inactive, MrgX1 agonist inactive and RGS4 act inactive.
O=C(CCc1ccccc1)Nc1ccnn1C1CCN(C/C=C/c2ccccc2)CC1 was read as MrgX1 antagonist inactive, MrgX1 PAM inactive, RGS4 inh inactive, MrgX1 agonist inactive and RGS4 act inactive.
For Cc1ccccc1NC(=S)NCc1ccc2c(c1)OCO2 the results were MrgX1 antagonist inactive, MrgX1 PAM inactive, RGS4 inh inactive, MrgX1 agonist inactive, Cl transport mod inactive and RGS4 act inactive.

Screening data deposited in PubChem BioAssay by several laboratories.
